Bioassay records: PubChem, several laboratories
Ins promoter up = MIN6 insulin promoter up-regulation | MIN6 insulin promoter-GFP reporter, high-content imaging; stronger effect = higher value | z-score at 5 µM | AID 1625 | actives 0.3% (n = 190,000);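 active means z-score above 3 at 5 µM with at least 500 cells counted in the well; inconclusive means wells under 500 cells, flagged as cytotoxic or low count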
SKKanGAS inh = inhibitors of SKKanGAS S. pyogenes growth in kanamycin (SK-promoter or general growth effect); BacTiter-Glo, 6 h; inhibition, % at 7.5 µM; actives 1.3% (n = 300,000);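 active means mean replicate score, as percent of positive control median, at least 50; inconclusive means mean below 50 but one replicate at or above 50; inactive means mean and every replicate below 50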;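 further: strain carries kanamycin resistance gene driven by streptokinase promoter and grows in 40 µg/ml kanamycin; loss of luminescence reflects streptokinase promoter inhibition or plain growth inhibition; 0% = median of DMSO wells and 100% = positive control at its reference dose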
KCC2 mod = modulates chloride dependent transport by human KCC2; Q9H2X9; KCC2 cells, thallium flux FluoZin-2 fluorescence; B-score of Tl+ flux slope (higher = more flux/activation; lower = inhibition) at 10 µM; actives 2.2% (n = 190,000); AID 1456;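 active means thallium flux slope and its plate-corrected score both differing from the plate sample mean at a set confidence after two filtering rounds, in either direction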;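 further: slope of fluorescence scaled to starting intensity during 10 to 20 s after thallium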
Target sequence (Q9H2X9 whole entry, looked up): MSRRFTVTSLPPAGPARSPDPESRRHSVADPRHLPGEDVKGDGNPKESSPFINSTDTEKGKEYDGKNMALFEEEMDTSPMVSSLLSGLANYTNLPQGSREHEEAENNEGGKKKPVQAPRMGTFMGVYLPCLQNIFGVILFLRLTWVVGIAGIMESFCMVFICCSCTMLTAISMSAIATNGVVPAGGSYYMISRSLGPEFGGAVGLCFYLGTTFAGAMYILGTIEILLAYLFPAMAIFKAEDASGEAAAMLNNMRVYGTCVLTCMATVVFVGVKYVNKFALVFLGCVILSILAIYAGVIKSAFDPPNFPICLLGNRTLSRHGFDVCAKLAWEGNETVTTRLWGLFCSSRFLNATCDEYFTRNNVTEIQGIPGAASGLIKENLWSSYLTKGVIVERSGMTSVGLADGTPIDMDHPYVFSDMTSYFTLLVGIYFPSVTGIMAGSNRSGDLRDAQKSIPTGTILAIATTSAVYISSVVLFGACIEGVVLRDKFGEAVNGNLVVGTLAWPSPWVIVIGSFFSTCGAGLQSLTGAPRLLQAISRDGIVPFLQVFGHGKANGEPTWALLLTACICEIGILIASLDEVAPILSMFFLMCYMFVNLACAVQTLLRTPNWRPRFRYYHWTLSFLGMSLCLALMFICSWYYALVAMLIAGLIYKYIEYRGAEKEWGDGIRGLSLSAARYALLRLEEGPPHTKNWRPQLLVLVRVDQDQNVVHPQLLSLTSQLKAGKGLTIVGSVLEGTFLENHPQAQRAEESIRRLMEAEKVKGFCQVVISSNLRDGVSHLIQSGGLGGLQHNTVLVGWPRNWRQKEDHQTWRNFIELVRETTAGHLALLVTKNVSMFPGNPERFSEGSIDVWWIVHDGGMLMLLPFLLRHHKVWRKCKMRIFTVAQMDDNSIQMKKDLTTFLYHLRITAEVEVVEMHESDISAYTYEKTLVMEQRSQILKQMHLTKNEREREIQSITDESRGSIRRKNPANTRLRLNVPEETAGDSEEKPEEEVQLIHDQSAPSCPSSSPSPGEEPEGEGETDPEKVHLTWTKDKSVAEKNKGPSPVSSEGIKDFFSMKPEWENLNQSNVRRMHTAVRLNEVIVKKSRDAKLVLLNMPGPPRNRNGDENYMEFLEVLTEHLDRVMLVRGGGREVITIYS
Rad51 HR inh = Rad51 (human) homologous recombination inhibition; Q06609; actives 0.085% (n = 200,000); hRad51 DNA strand exchange, fluorescence dequenching; inhibition, % at 10 µM;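 active means inhibition above 40% at the single screening dose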;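 further: 0% = DMSO control wells and 100% = blanks with heterologous ssDNA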
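Test system: preformed human Rad51 ssDNA filaments; also added: Donor/quencher-labelled 47-bp dsDNA substrate; doses: 10 µM final, single point; times: 37 °C 15-min filament assembly, 30-min compound preincubation, 15-min exchange; detection: FRET fluorescence dequenching, excitation 485 nm, emission 520 nm; read-out basis: Fluorescence-based percent inhibition, control- and blank-normalised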
WT yeast gro inh = growth inhibition of WT yeast, mitochondrial fusion screen; actives 2.1% (n = 190,000); AID 1362; inhibition, % at 10 µM; mitochondrial fusion phenotypic screen, WT strain; in the data active means inhibition above about 58%; tested in S. cerevisiae
Autophagy mod = modulators of autophagy; actives 0.98% (n = 190,000); MEF GFP-LC3 puncta imaging; test concentration mostly 10 µM; calls only at 10 µM (by protocol);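 active means percentage of spot-positive cells more than 3 SD above its plate mean, without a fluorescence outlier flag or 80% toxicity; inconclusive means no clear call, values can overlap the other calls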;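 further: spot-positive cell cutoff set from DMSO-treated cells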
KCC2 secondary = KCC2 (human) modulation, secondary assay; shares compounds with KCC2 mod; HEK293-KCC2, thallium flux, FluoZin2 fluorescence; stronger effect = higher value; normalised thallium flux (F/F0 slope) at 10 µM; actives 15% (n = 3,700); AID 1713;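 active means thallium flux slope above the same plate's solvent-only control mean plus 3 SD; inconclusive means the two replicate wells disagree; inactive means no significant difference from solvent-only control wells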
KCC2 bumet counter = thallium flux despite bumetanide block in KCC2 cells, secondary assay 3; HEK293-KCC2 + bumetanide/ouabain, thallium flux FluoZin2; stronger effect = higher value; shares compounds with KCC2 mod; normalized thallium flux at 10 µM; actives 49% (n = 3,700);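 active means thallium entry rate above the same plate's blocked-transporter control wells by more than 3 SD; inconclusive means the two repeat wells disagree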;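 further: raw slope of fluorescence over initial fluorescence between 10 and 20 s after thallium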
KCC2 secondary2 = confirmation of human KCC2 transport modulators. shares compounds with KCC2 mod. HEK293-KCC2, thallium flux FluoZin2 fluorescence; actives lie on both sides; F/F0 rise rate, 10–20 s post-thallium. normalized thallium flux at 10 µM. actives 23% (n = 3,700). AID 1715;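 active means thallium flux slope more than 3 SD above or below the plate's solvent-only control mean, mostly below; inconclusive means the two repeat wells disagreed; inactive means no significant shift from solvent-only controls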;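 further: raw slope with 0.1% DMSO as baseline and bumetanide as block control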
HEK counter1 = counter-screen for KCC2 modulators: effect in parental HEK293 cells; thallium flux rate (normalised fluorescence) at 10 µM; actives 46% (n = 3,700); thallium flux FluoZin2, ouabain; baseline-ratio fluorescence slope, 10–20 s after thallium; AID 1716; shares compounds with KCC2 mod;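 active means thallium flux rate significantly above the same plate's solvent-only control wells, beyond their mean plus 3 SD; inconclusive means the two replicate wells gave conflicting results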
KCC2 ouabain = KCC2 (human) modulation, ouabain retest; shares compounds with KCC2 mod; HEK293-KCC2, thallium flux FluoZin2 fluorescence; bidirectional: low = inhibitor, high = activator; raw Tl+ flux slope (below DMSO = inhibition, above = activation) at 10 µM; actives 48% (n = 3,700); AID 1717;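 active means thallium flux slope beyond 3 SD from same-plate DMSO control mean in most replicates, usually higher, sometimes lower; inconclusive means repeat tests gave conflicting results; inactive means no significant difference from controls in most replicates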;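 further: slope of initial-normalized fluorescence between seconds 10 and 20 after thallium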
HEK counter2 = parental HEK flux effect, counter-screen 2. shares compounds with KCC2 mod. HEK293 parental, thallium flux FluoZin-2 fluorescence slope. thallium flux slope at 10 µM. actives 33% (n = 3,700). AID 1718;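 active means thallium flux slope above the same plate's solvent-control mean plus 3 SD in both duplicate wells; inconclusive means duplicate wells that disagreed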;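 further: run without ouabain in cells lacking the KCC2 cotransporter; slope of fluorescence scaled to its starting value between 10 and 20 s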
Active calls of the source: *; i = inactive; ? = inconclusive; . = no result given; + = active, no number. An excerpt weighted towards active compounds, which were near 4.2% of everything screened.

SMILES	Ins promoter up	SKKanGAS inh	KCC2 mod	Rad51 HR inh	WT yeast gro inh	Autophagy mod	KCC2 secondary	KCC2 bumet counter	KCC2 secondary2	HEK counter1	KCC2 ouabain	HEK counter2
O=C(NCc1ccc2c(c1)OCO2)c1ccc(CS(=O)(=O)Cc2cccc(Cl)c2)o1	-0.82	-12	-0.36	-2	-10	i	.	.	.	.	.	.
CSc1ccc(S(=O)(=O)NC2CC3CCC2C3)cc1 (centres undefined)	.	0	.	.	.	.	.	.	.	.	.	.
Cc1onc(-c2ccccc2Cl)c1C(=O)O/N=C(\N)c1ccc([N+](=O)[O-])o1	-0.4	5	-1.4	13	.	.	.	.	.	.	.	.
O=C1COc2ccc(-c3csc(=Nc4ccc(OC(F)F)cc4)n3CC3CCCO3)cc2N1 (centres undefined)	0.2	2	-4.8*	-1	54	i	0.0071	0.0051	0.028	0.0075	0.017	0.01
COc1ccc(OCCCc2c(C)n[nH]c2C)cc1	.	37	4.8*	.	32	i	0.0088	0.0068	0.03	0.0077	0.033	?
O=C(NCCN1C(=O)S/C(=C\c2cccs2)C1=O)c1ccc(=O)[nH]c1	0.1	-4	0.96	-4	5	i	.	.	.	.	.	.
C#CCNC(=O)C1=C[C@H](c2csc3ccccc23)[C@@H](CCCO)[C@H](OCC)O1	-0.63	-2	-0.48	7	-19	i	.	.	.	.	.	.
O=C(NC1CCCC1)c1ccccc1OCc1ccccc1	1.7	-2	-3.6*	-6	-2	i	0.0071	?	0.027	0.0047*	0.015*	0.0083
CCCNC(=S)Nc1ccc(Oc2ccccc2)cc1	-0.29	-5	-1.9	2	-18	i	.	.	.	.	.	.
O=C(NC(=S)NN1CCCCC1c1cccnc1)c1ccc(Br)cc1 (centres undefined)	-0.79	24	65*	13	.	.	0.033*	0.099*	0.046*	0.04*	0.066*	0.02*
COc1cccc(C2c3c(oc4ccc(F)cc4c3=O)C(=O)N2CCCN2CCOCC2)c1 (centres undefined)	.	-9	11*	.	8	i	0.0071	0.011*	0.03	0.013*	?	0.014*
O=C(Cc1cccs1)NNC(=S)NC(=O)c1ccc(F)c(F)c1	-0.24	29	1.2	-8	-3	i	.	.	.	.	.	.
CN1c2ccccc2Oc2nnc(N3CCN(Cc4ccccc4)CC3)cc21	-0.46	6	-4*	-27	26	i	0.0053	?	0.021*	0.0065	?	0.011
Fc1ccc(-c2csc(-c3ccncc3)n2)cc1	-0.18	-4	-1.2	19	21	i	.	.	.	.	.	.
ON/C=N/C(=S)Nc1ncc(C(F)(F)F)cc1Cl	0.25	1	25*	-4	20	i	0.008	0.052*	0.058*	0.048*	0.052*	?
Oc1ccc(N=Nc2ccc3c(c2)OCO3)c2ccccc12	?	88*	9*	1	.	.	0.015	0.011*	0.028	0.011*	0.02*	0.012
CN(CC(=O)NCCc1ccccc1)S(=O)(=O)c1ccc(Br)s1	.	-5	.	.	.	.	.	.	.	.	.	.
O=C(/C=C/c1ccc(Br)cc1)NC(=S)N1CCOCC1	0.17	-24	8.7*	5	-12	i	0.008	0.024*	0.037	0.017*	0.031*	0.019*
NS(=O)(=O)c1ccc(CCNS(=O)(=O)c2ccc(Cl)nc2)cc1	-0.51	-3	0.98	0	.	.	.	.	.	.	.	.
CCOC(=O)C1CCCN(c2nc3ccccc3nc2C(C#N)C(=O)OCC)C1 (centres undefined)	-1.9	-11	-2.2	-10	30	i	.	.	.	.	.	.
Cc1ccc(C(=O)Nc2ncc(Cc3ccc(F)cc3)s2)o1	-0.11	28	-4.8*	.	14	i	0.0075	0.007	0.031	?	0.018	?
C=C(C)C1CC=C(C)/C(=N/NC(=O)COc2ccc(C)cc2)C1 (centres undefined)	.	-6	0.87	-8	-10	i	.	.	.	.	.	.
CCOC(=O)c1c(-c2ccc(C)o2)csc1NC(=O)CSc1nnc(C)s1	-0.63	-22	-0.62	-8	45	i	.	.	.	.	.	.
Cc1ccc(S(=O)(=O)Nc2nc3ccccc3nc2NCC2CCCO2)cc1C (centres undefined)	0.08	4	0.39	.	.	.	.	.	.	.	.	.
COC(=O)CCCC1=CC2=C(c3ccccc3)C(=O)C(C)(OC(=O)C3CCCC3)C(=O)C2=CN1Cc1ccc(OC)cc1 (centres undefined)	-0.65	9	-2.6*	5	.	.	0.015	0.0042	0.029	0.0065	0.016	0.0087
SMILES	Ins promoter up	SKKanGAS inh	KCC2 mod	Rad51 HR inh	WT yeast gro inh	Autophagy mod	KCC2 secondary	KCC2 bumet counter	KCC2 secondary2	HEK counter1	KCC2 ouabain	HEK counter2
COC(=O)CN1C(=O)C2(C(C#N)=C(N)Oc3c2c(C)nn3-c2ccccc2)c2ccccc21 (centres undefined)	0.2	-9	3.9*	0	2	i	0.0072	0.0057*	0.029	0.0083	0.018	0.012
O=C(NCc1cccs1)C1CCN(c2nc3ccccc3o2)CC1	0.23	-6	.	.	7	i	0.0076	0.0063	0.033	0.0043	0.016*	0.011
COc1ccc2c(=O)cc(-c3cccnc3)oc2c1OC	-0.56	3	0.19	-5	.	.	.	.	.	.	.	.
Cc1ccc(C(=O)O)cc1NC(=O)CSc1ncnc2sc3c(c12)CCC3	-0.17	.	10*	.	.	.	0.0069	0.016*	0.036	0.017*	0.025*	0.018*
O=C(NC(=S)Nc1ccc(CN2CCCCC2)cc1)c1cc2ccccc2o1	0.21	-1	13*	-8	.	.	0.0067	0.017*	0.05*	0.031*	0.033*	0.032*
O=C(CCN1C(=O)c2ccccc2S1(=O)=O)Nc1nc2c(s1)CCCC2	-0.94	0	-3.8*	5	7	i	0.0077	0.0059	0.03	0.0071	0.015*	0.011
Cc1cc(CNC(=O)COC(=O)Cn2[nH]c(=O)c3ccccc3c2=O)cc(C)c1O	.	17	.	.	.	.	.	.	.	.	.	.
O=C(CCCn1c(=S)[nH]c2ccc(Br)cc2c1=O)NCC1CCCO1 (centres undefined)	.	0	.	-9	-2	i	.	.	.	.	.	.
NC(=O)c1ccc(F)cc1	.	7	0.81	-5	-12	i	0.0056	0.0046	0.028	0.0073	0.018	0.0094
OC1(c2cccc(C(F)(F)F)c2)CCN(c2ccc(-c3ccccc3)nn2)CC1	0.37	.	0.0057	3	-25	i	.	.	.	.	.	.
